28 compounds from ChEMBL document CHEMBL1149170, “Khellinone derivatives as blockers of the voltage-gated potassium channel Kv1.3: synthesis and immunosuppressive activity” (J Med Chem, 2004) can be followed below.

What is called Kd is the equilibrium constant for the complex coming apart. The term EC50 denotes the concentration that produces a half-maximal response. Low values mean higher potency in that assay, high ones lower potency in that assay.

Assay [1] addresses T1, Potassium voltage-gated channel subfamily A member 3 (Homo sapiens, UniProt P22001). The experiment in a line: Dissociation constant for the blockade of voltage-gated potassium channel subunit Kv1.3 in human lymphocytes; no effect when tested at 1 uM. Format: cell-based. The method, boiled down:
(§1)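 Whole-cell patch clamp on cells stably expressing Kv1.3, holding potential −80 mV. Bath: Ringer (160 mM NaCl, 4.5 mM KCl, 2 mM CaCl2, 1 mM MgCl2, 10 mM HEPES, pH 7.4). Pipette: 134 mM KF, 2 mM MgCl2, 10 mM HEPES, 10 mM EGTA, pH 7.2. 500-ms pulses to 40 mV every 45 s. Single test concentration only.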

Assay [2] has as its target T1, Potassium voltage-gated channel subfamily A member 3. The experiment in a line: Dissociation constant for the blockage of voltage-gated potassium channel subunit Kv1.3 in human lymphocytes. Format: cell-based.
A short description of assay [3]: Selectivity for Kv1.3 over Kv1.1 voltage-gated potassium channel subunit. The method, boiled down:
(§2)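 Ringer bath, KF/EGTA pipette. Kv1.1, Kv1.2, Kv1.5, Kv1.7 and IKCa1 recorded in stably or transiently expressing cells. Kd from Hill fit to reduction in current area. Each compound 2–3 times at 3–5 concentrations.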

A short description of assay [4]: Selectivity for Kv1.3 over Kv1.2 voltage-gated potassium channel subunit. The method, boiled down:
as §2

The species named for another assay is Homo sapiens. Briefly: Inhibition of anti-CD3 dependent human T cell proliferation. The class given is functional. The gist of the method: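 PBMCs from healthy volunteers, isolated on a density gradient, seeded at 2×10^5 cells/well in supplemented RPMI 1640. Compound preincubation 60 min, then anti-CD3 antibody 50 ng/mL for 48 h. [3H]thymidine added for the last 6 h; incorporation counted by scintillation. Normalized to maximal control incorporation. Triplicate.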

Assay [5] concerns the target T1, Potassium voltage-gated channel subfamily A member 3. Briefly: Dissociation constant for blockade of voltage-gated potassium channel subunit Kv1.3 in human lymphocytes; no effect when tested at 10 uM. Format: cell-based. The method, boiled down: as §1
The nature of assay [6]: Selectivity for Kv1.3 over Kv1.7 voltage-gated potassium channel subunit. The method, boiled down:
as §2

The nature of assay [7]: Selectivity for Kv1.3 voltage-gated K+ channel over IKCa1 [Ca2+] activated K+ channel. The method, boiled down:
as §2

The nature of assay [8]: Selectivity for Kv1.3 over Kv1.5 voltage-gated potassium channel subunit. The gist of the method:
as §2

T1 sequence (P22001 whole entry): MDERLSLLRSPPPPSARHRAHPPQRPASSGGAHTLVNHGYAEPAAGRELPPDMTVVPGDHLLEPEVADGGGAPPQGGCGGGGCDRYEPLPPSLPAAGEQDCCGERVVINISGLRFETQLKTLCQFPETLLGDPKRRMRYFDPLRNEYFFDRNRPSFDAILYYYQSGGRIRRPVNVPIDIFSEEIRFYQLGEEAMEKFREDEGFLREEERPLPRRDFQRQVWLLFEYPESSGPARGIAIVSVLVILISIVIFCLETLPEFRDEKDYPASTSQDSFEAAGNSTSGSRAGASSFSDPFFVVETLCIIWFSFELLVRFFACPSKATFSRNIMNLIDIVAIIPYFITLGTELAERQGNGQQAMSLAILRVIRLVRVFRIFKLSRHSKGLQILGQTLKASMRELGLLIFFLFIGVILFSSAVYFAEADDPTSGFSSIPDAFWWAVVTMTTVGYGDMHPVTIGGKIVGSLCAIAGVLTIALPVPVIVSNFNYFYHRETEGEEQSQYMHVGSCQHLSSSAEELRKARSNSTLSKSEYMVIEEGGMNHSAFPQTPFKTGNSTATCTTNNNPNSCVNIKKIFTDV

Turning to `COc1c(C(=O)/C=C/c2ccccc2)c(OCc2ccc(COc3c(C(=O)/C=C/c4ccccc4)c(OC)c4ccoc4c3OC)cc2)c(OC)c2occc12`, in [1], the Kd result is recorded as “Not Active”.

In [2], `COc1c(C(C)O)c(OCc2ccc(COc3c(C(C)O)c(OC)c4occc4c3OC)cc2)c(OC)c2occc12` (stereo unspecified) came in with a Kd of 2 µM.

Take `COc1c(C(=O)/C=C/c2ccccc2)c(O)cc2occc12`: the Kd in assay [2] turned out to be 17 µM.

For the compound `COc1c(C(C)=O)c(OCc2cccc(COc3c(C(C)=O)c(OC)c4ccoc4c3OC)c2)c(OC)c2occc12`, the affinity in assay [2], expressed as Kd, was 0.56 µM.

For `COc1c(C(C)=O)c(OCCCCCCOc2c(C(C)=O)c(OC)c3ccoc3c2OC)c(OC)c2occc12`, the Kd in assay [2] turned out to be 0.68 µM; in [3], 0.3 µM; in [4], 0.25 µM. In the assay filed under Homo sapiens, this compound had an EC50 of 0.8 µM.

Turning to `COc1c(C(=O)/C=C/c2cccc(/C=C/C(=O)c3c(O)c(OC)c4occc4c3OC)c2)c(O)c(OC)c2occc12`, the Kd result in [5] is “Not Active”.

Compound `COc1c(/C(C)=N/N=C(\C)c2c(O)c(OC)c3occc3c2OC)c(O)c(OC)c2occc12` showed a Kd in [2] of 70 µM.

Regarding `COc1c(C(=O)/C=C/c2ccccc2)c(O)c(OC)c2occc12`, the Kd in [3] is 1.2 µM; in assay [4], more than 50 µM; in assay [6], 10 µM; in assay [7], more than 100 µM; in assay [8], 5.1 µM. The same compound came in with an EC50 in the assay filed under Homo sapiens of 0.6 µM.

On to `COc1c(C(C)=O)c(O)cc2occc12`, for which the Kd in assay [2] came out at 100 µM.

As to `COc1c(C(=O)/C=C/c2cccc(O)c2)c(O)c(OC)c2occc12`, the Kd in [3] is 1.7 µM; in assay [4] it was more than 50 µM; in assay [6], 50 µM; in [7] it was more than 100 µM; in assay [8] it was 12 µM. The compound further displayed an EC50 in the assay listed under Homo sapiens of 1 µM.

As for `COc1c(C(=O)/C=C/c2cccs2)c(O)c(OC)c2occc12`, the affinity in assay [2], expressed as Kd, was 1 µM.

As for `COc1c(C(=O)/C=C/C=C/c2ccccc2)c(O)c(OC)c2occc12`, in assay [1], the dissociation constant Kd result was “Not Active”.

Consider `COCCOCCOCCOCCOC(=O)c1cc(COc2c(C(C)=O)c(OC)c3ccoc3c2OC)ccc1COc1c(C(C)=O)c(OC)c2ccoc2c1OC`, for which the Kd result in [5] is recorded as “Not Active”.

Compound `COc1c(C(C)=O)c(OCCOCCOc2c(C(C)=O)c(OC)c3ccoc3c2OC)c(OC)c2occc12` displayed a Kd in assay [2] of 4 µM.

Consider `COc1c(C(C)=O)c(OCc2ccc(COc3cc4occc4c(OC)c3C(C)=O)cc2)cc2occc12`, for which the Kd in [2] was 1 µM.

Regarding `COc1c(C(C)=O)c(OCc2ccc(COc3c(C(C)=O)c(OC)c4ccoc4c3OC)cc2)c(OC)c2occc12`, the affinity in assay [2], expressed as Kd, was 3.1 µM.

For the compound `COc1c(C(C)=O)c(OCc2cc(COc3c(C(C)=O)c(OC)c4ccoc4c3OC)cc(COc3c(C(C)=O)c(OC)c4ccoc4c3OC)c2)c(OC)c2occc12`, the dissociation constant (Kd) entry in assay [5] is “Not Active”.

Take `COc1cccc(/C=C/C(=O)c2c(O)c(OC)c3occc3c2OC)c1`: the Kd in assay [2] was 0.8 µM; in assay [3] it was 2 µM; in assay [4], more than 50 µM; in assay [6] it was more than 50 µM; in assay [7], more than 100 µM; in assay [8], 20 µM. The compound also displayed an EC50 in the assay listed under Homo sapiens of 1 µM.

The compound `COc1c(C(=O)CCc2ccccc2)c(O)c(OC)c2occc12` came in with a Kd in assay [2] of 0.6 µM.

As for `COc1c(C(C)=O)c(OCCCCCOc2c(C(C)=O)c(OC)c3ccoc3c2OC)c(OC)c2occc12`, in [2], binding was characterised by a dissociation constant (Kd) of 0.82 µM.

In the case of `COc1c(C(C)=O)c(OCc2ccc(COc3c(C(C)=O)c(OC)c4ccoc4c3OC)c(C(=O)O)c2)c(OC)c2occc12`, the Kd in [2] was determined as 5 µM.

`COc1c(C(C)=O)c(OCc2ccccc2)c(OC)c2occc12` came in with a Kd in assay [2] of 10 µM.

Compound `COc1c(C(=O)/C=C/c2cc(Br)cs2)c(O)c(OC)c2occc12` showed a Kd in assay [2] of 0.8 µM.

As to `COc1c(C(C)=O)c(OCCCCCCCOc2c(C(C)=O)c(OC)c3ccoc3c2OC)c(OC)c2occc12`, the Kd in assay [2] was 3 µM.

In turn, `COc1c(C(C)=O)c(O)c(OC)c2occc12` yielded a Kd in assay [2] of 50 µM.

In [2], `COc1c(C(=O)/C=C/c2ccc(C)cc2)c(O)c(OC)c2occc12` showed a Kd of 0.7 µM.

Take `C=C1C[C@@]2(O)[C@@H]3CC[C@@]4(C)[C@@H]5C=CC(=O)OC[C@]5(C(C)OC(C)=O)[C@@H](OC(C)=O)[C@@H](OC(C)=O)[C@@H]4[C@@]3(C)[C@H](OC(C)=O)[C@H](OC(C)=O)[C@@]2(C)C2(C(=O)OC)O[C@H]12` (stereo partly specified) [CORREOLIDE]: in [2], the Kd turned out to be 0.1 µM. In the assay listed under Homo sapiens, this compound yielded an EC50 of 0.3 µM.

For `Nc1ccncc1` [DALFAMPRIDINE], the Kd in assay [3] came to 290 µM; in [4] it was 590 µM; in [7] it was 29 µM; in assay [8], 270 µM.
